Test results reported in the M2OR odorant receptor database.

target: T1, OR13F1 (Homo sapiens) (UniProt Q8NGS4); settings: stereoisomer not certain
T1 sequence (whole entry): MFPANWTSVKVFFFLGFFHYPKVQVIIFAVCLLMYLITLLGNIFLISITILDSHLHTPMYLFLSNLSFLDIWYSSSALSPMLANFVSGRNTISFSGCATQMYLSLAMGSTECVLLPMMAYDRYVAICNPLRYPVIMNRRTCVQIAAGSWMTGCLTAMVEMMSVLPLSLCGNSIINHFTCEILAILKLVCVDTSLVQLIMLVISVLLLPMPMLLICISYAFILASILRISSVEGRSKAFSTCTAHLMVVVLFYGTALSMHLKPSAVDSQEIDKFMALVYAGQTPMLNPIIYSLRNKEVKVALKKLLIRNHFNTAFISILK
Procedure, shortened: (§1)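 Whether a receptor–molecule pair is responsive (active) rests on the original authors' judgment that its measured signal was statistically different from baseline. Pairs without that judgment are non-responsive (inactive). Sources used varied assay methods, commonly transient luciferase assays in mammalian cell lines.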
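Note: active if original authors judged signal statistically different from baseline.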

Odorant receptor agonist call, inactive:
CC1=NC(C)C(C)S1 (stereo not given)
CCCCC(S)C(C)CO (stereo not given)
CC1=C(O)C(=O)OC1C (stereo not given)
CC(CO)CS (stereo not given)
Cc1cnc(C)c(C)n1
CCCCCC(=O)C(C)C(C)=O (stereo not given)
CCC(S)C(C)CO (stereo not given)
CC1CCCCCCCCCCCCC(=O)C1 (stereo not given)
CCCCCCC=CCCC=O
CCC1OC(C)=C(O)C1=O (stereo not given)
CCCCCC(S)C(C)CO (stereo not given)
CC(=O)c1c(C)c([N+](=O)[O-])c(C(C)(C)C)c([N+](=O)[O-])c1C
CCC1OC(=O)C(O)=C1C (stereo not given)
CCCC(S)CCOC(C)=O (stereo not given)
CC1=C(O)C(=O)C(C)O1 (stereo not given)

target: T2, OR13G1 (Homo sapiens) (UniProt Q8NGZ3); settings: stereoisomer not certain
T2 sequence (whole entry): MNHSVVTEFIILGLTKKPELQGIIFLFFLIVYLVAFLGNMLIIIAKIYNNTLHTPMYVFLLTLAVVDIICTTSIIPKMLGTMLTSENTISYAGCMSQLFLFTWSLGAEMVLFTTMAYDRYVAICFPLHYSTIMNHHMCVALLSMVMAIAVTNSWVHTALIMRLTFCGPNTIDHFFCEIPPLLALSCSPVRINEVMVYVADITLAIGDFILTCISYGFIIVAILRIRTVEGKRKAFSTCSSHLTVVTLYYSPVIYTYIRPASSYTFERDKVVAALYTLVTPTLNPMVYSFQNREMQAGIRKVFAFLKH
Procedure, shortened: as §1

Odorant receptor agonist call, inactive:
CC1=NC(C)C(C)S1 (stereo not given)
CCCCC(S)C(C)CO (stereo not given)
CC1=C(O)C(=O)OC1C (stereo not given)
CC(CO)CS (stereo not given)
Cc1cnc(C)c(C)n1
CCCCCC(=O)C(C)C(C)=O (stereo not given)
CCC(S)C(C)CO (stereo not given)
CC1CCCCCCCCCCCCC(=O)C1 (stereo not given)
CCCCCCC=CCCC=O
CCC1OC(C)=C(O)C1=O (stereo not given)
CCCCCC(S)C(C)CO (stereo not given)
CC(=O)c1c(C)c([N+](=O)[O-])c(C(C)(C)C)c([N+](=O)[O-])c1C
CCC1OC(=O)C(O)=C1C (stereo not given)
CCCC(S)CCOC(C)=O (stereo not given)
CC1=C(O)C(=O)C(C)O1 (stereo not given)
